This note sets out measurements from ChEMBL document CHEMBL3860028, “Bioactive Phenanthrene and Bibenzyl Derivatives from the Stems of Dendrobium nobile” (J Nat Prod, 2016).

≈ marks a conversion by molar mass, not a printed value.

A short description of test [1]: Cytotoxicity against human HeLa cells assessed as decrease in cell viability after 6 days by MTT assay. The class given is functional, cell-based. As to conditions: 144 h. In outline:
(§1)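 Cell lines from College of Pharmacy, Hebei University, grown in DMEM with 5% fetal bovine serum at 37 °C under 5% CO2. Viability read by MTT method, IC50 values derived. Epirubicin served as positive control.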
A general note: Tetrazolium dyes change colour on reduction, which living cells bring about.

The subject of another test is Alternaria brassicicola. The experiment in a line: Antifungal activity against Alternaria brassicicola after 4 to 14 days by serial dilution method. The class given is functional. In outline: (§2)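 Fungal strains kept on potato dextrose agar. Antifungal activity tested following NCCLS recommendations, with MIC values as the read-out. Prochloraz served as positive control.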

Test [2] can be described thus: Antifungal activity against Phytophthora parasitica var. nicotianae after 4 to 14 days by serial dilution method. The test is classed as functional. In outline:
as §2

Test [3] in a line: Antifungal activity against Pestallozzia theae after 4 to 14 days by serial dilution method. The test is classed as functional. In outline: as §2
Test [4] can be described thus: Antifungal activity against Ceratocystis paradoxa moreau after 4 to 14 days by serial dilution method. The test is classed as functional. As to conditions: Thielaviopsis. The procedure, abridged:
as §2

Another test has as its system Colletotrichum truncatum. The experiment in a line: Antifungal activity against Colletotrichum capsici after 4 to 14 days by serial dilution method. The class given is functional. The procedure, abridged:
as §2

A further test has as its system Alternaria citri. The experiment in a line: Antifungal activity against Alternaria citri after 4 to 14 days by serial dilution method. The class given is functional. The procedure, abridged: (§3)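 Fungus maintained on potato dextrose agar. Antifungal activity determined as MIC following NCCLS (National […] for Clinical Laboratory Standards) recommendations, with prochloraz as the reference antifungal.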

A short description of test [5]: Antifungal activity against Bipolaris oryzae after 4 to 14 days by serial dilution method. The class given is functional. The procedure, abridged: as §3
The nature of test [6]: Cytotoxicity against human A549 cells assessed as decrease in cell viability after 6 days by MTT assay. To be noted: A549, 144 h. The test is classed as functional, cell-based. In outline:
as §1

The nature of test [7]: Cytotoxicity against human MCF7 cells assessed as decrease in cell viability after 6 days by MTT assay. The class given is functional, cell-based. As to conditions: MCF7, 144 h. The procedure, abridged: as §1
Test [8] can be described thus: Antifungal activity against Exserohilum turcicum after 4 to 14 days by serial dilution method. The test is classed as functional. As to conditions: Setosphaeria turcica. In outline: as §2
Test [9] in a line: Antifungal activity against Diaporthe medusaea nitschke after 4 to 14 days by serial dilution method. The test is classed as functional. To be noted: Diaporthe rudis. In outline:
as §2

With `COc1cc(O)cc(CCc2cccc(O)c2)c1` [BATATASIN III], the IC50 in test [1], in [6] and in test [7] was above 10 µM in each case. The MIC in the test on Alternaria brassicicola came out at 102 µM (≈ 25 µg/mL); in test [2], 205 µM (≈ 50.1 µg/mL); in test [3], 205 µM (≈ 50.1 µg/mL); in test [4] it was 102 µM (≈ 25 µg/mL); against Colletotrichum truncatum, 102 µM (≈ 25 µg/mL); in the test on Alternaria citri, 102 µM (≈ 25 µg/mL). The results for the MIC in test [5], in [8] and in test [9] were 102 µM (≈ 25 µg/mL), 102 µM (≈ 25 µg/mL) and 205 µM (≈ 50.1 µg/mL), respectively.

With `COC1=CC(=O)C[C@H]2CC(=O)c3cccc(O)c3[C@@]12O`, the IC50 in [1], in test [6] and in test [7] was above 10 µM in each case. Besides, the MIC (in the test with Alternaria brassicicola; in test [2]; in test [3]; in [4]; in the test with Colletotrichum truncatum; in the test on Alternaria citri) was above 400 µM throughout. The MIC in [5], in [8] and in test [9] was above 400 µM each time.

In the case of `COc1cc(O)c2c(c1)CCc1cc(O)c(-c3c(OC)cc4c(c3O)-c3ccc(O)cc3CC4)cc1-2`, the IC50 in test [1], in [6] and in test [7] was above 10 µM throughout. Moreover, the MIC (in the test with Alternaria brassicicola; in test [2]; in test [3]; in [4]; with Colletotrichum truncatum; in the test with Alternaria citri) was above 400 µM each time. Further, the MIC in [5], in test [8] and in test [9] was above 400 µM throughout.

On to `COC1=CC(=O)C[C@]2(CCc3cccc(O)c32)C1=O`, for which the IC50 in test [1] is 9.8 µM; in test [6], 9.9 µM; in [7], 9.4 µM. The MIC (with Alternaria brassicicola; in [2]; in test [3]; in test [4]; against Colletotrichum truncatum; against Alternaria citri) was above 400 µM throughout. The MIC in test [5], in [8] and in test [9] was above 400 µM in each case.

As for `COC1=CC(=O)C[C@H]2CCc3cccc(O)c3[C@@]12O`, the IC50 in [1], in test [6] and in test [7] was above 10 µM throughout. For the same compound, the minimal inhibitory concentration (MIC) (against Alternaria brassicicola; in [2]; in test [3]; in test [4]; in the test on Colletotrichum truncatum; against Alternaria citri) was above 400 µM throughout. Further, the MIC in test [5], in [8] and in test [9] was above 400 µM throughout.

For `COc1cc(O)c2c(c1-c1c(OC)cc(O)c3c1CCc1cc(O)ccc1-3)CCc1cc(O)ccc1-2`, the IC50 in test [1], in test [6] and in test [7] was above 10 µM each time. Moreover, the MIC (against Alternaria brassicicola; in test [2]; in test [3]; in test [4]; with Colletotrichum truncatum; against Alternaria citri) was above 400 µM each time. The MIC in test [5], in test [8] and in test [9] was above 400 µM each time.

Regarding `COc1cc(O)c2c(c1)CCc1cc(O)c(-c3cc4cccc(O)c4c4c(OC)cc(O)cc34)cc1-2`, the IC50 in test [1], in [6] and in [7] was above 10 µM each time. Moreover, the MIC (in the test with Alternaria brassicicola; in test [2]; in test [3]; in test [4]; against Colletotrichum truncatum; in the test on Alternaria citri) was above 400 µM each time. For the same compound, the MIC in [5], in [8] and in [9] was above 400 µM in each case.

In the case of `COc1cc2c(c(O)c1OC)-c1ccc(O)cc1CC2` [EPHEMERANTHOL A], the IC50 in test [1], in [6] and in [7] was above 10 µM throughout. Moreover, the MIC (with Alternaria brassicicola; in test [2]; in test [3]; in test [4]; in the test with Colletotrichum truncatum; with Alternaria citri) was above 400 µM throughout. The MIC in test [5], in test [8] and in [9] was above 400 µM each time.

Regarding `COc1cc(CCc2cc(O)cc(O)c2)ccc1O` [TRISTIN], the IC50 in [1], in test [6] and in test [7] was above 10 µM throughout. Also, the MIC against Alternaria brassicicola was determined as 192 µM (≈ 50.1 µg/mL); in [2], 385 µM (≈ 100 µg/mL); in test [3], 96.2 µM (≈ 25 µg/mL); in test [4], 96.2 µM (≈ 25 µg/mL); against Colletotrichum truncatum, 96.2 µM (≈ 25 µg/mL); with Alternaria citri, 96.2 µM (≈ 25 µg/mL). Further, the MIC in [5] was 96.2 µM (≈ 25 µg/mL); in test [8], 385 µM (≈ 100 µg/mL); in test [9] it was 192 µM (≈ 50.1 µg/mL).

On to `COC1=CC(=O)c2c(ccc3cc(O)c(O)cc23)C1=O`, for which the IC50 in [1], in test [6] and in [7] was above 10 µM throughout. The MIC (against Alternaria brassicicola; in test [2]; in test [3]; in [4]; in the test on Colletotrichum truncatum; with Alternaria citri) was above 400 µM in each case. Besides, the MIC in test [5], in [8] and in test [9] was above 400 µM each time.

On to `COc1c(O)cc2ccc3c(OC)c(O)ccc3c2c1OC`, for which the IC50 in [1], in [6] and in test [7] was above 10 µM throughout. Further, the MIC (in the test on Alternaria brassicicola; in test [2]; in [3]; in test [4]; against Colletotrichum truncatum; in the test on Alternaria citri) was above 400 µM each time. The MIC in test [5], in test [8] and in test [9] was above 400 µM each time.

For the compound `COc1cc(O)cc(CCc2ccccc2)c1`, the IC50 in [1], in test [6] and in test [7] was above 10 µM each time. Moreover, the MIC in the test with Alternaria brassicicola is above 400 µM; in test [2], 219 µM (≈ 50.1 µg/mL); in [3] it was 219 µM (≈ 50.1 µg/mL); in test [4], 110 µM (≈ 25 µg/mL); against Colletotrichum truncatum it was 110 µM (≈ 25 µg/mL); in the test on Alternaria citri, 110 µM (≈ 25 µg/mL). Also, the values for the minimal inhibitory concentration (MIC) in [5], in [8] and in test [9] were 110 µM (≈ 25 µg/mL), 110 µM (≈ 25 µg/mL) and 219 µM (≈ 50.1 µg/mL), respectively.

For the compound `COc1c(O)cc2ccc3cc(O)ccc3c2c1OC` [NUDOL], the IC50 in [1], in test [6] and in [7] was above 10 µM each time. Further, the MIC (against Alternaria brassicicola; in test [2]; in [3]; in test [4]; in the test with Colletotrichum truncatum; with Alternaria citri) was above 400 µM each time. In addition, the MIC in test [5], in test [8] and in [9] was above 400 µM throughout.

Turning to `CCCN(CCOc1c(Cl)cc(Cl)cc1Cl)C(=O)n1ccnc1` [PROCHLORAZ], the MIC in the test with Alternaria brassicicola worked out at 33.3 µM (≈ 12.5 µg/mL); in test [2], 133 µM (≈ 50.2 µg/mL); in test [3], 66.7 µM (≈ 25.1 µg/mL); in [4], 66.7 µM (≈ 25.1 µg/mL); against Colletotrichum truncatum, 33.3 µM (≈ 12.5 µg/mL); against Alternaria citri, 66.7 µM (≈ 25.1 µg/mL). For the same compound, the MIC in [5] was found to be 133 µM (≈ 50.2 µg/mL); in test [8], 33.3 µM (≈ 12.5 µg/mL); in test [9], 133 µM (≈ 50.2 µg/mL).

The IC50 is the point on the concentration scale where inhibition reaches its midpoint. As usually defined, the MIC is the least concentration at which growth counts as inhibited. Higher therefore signals a need for much substance.
